Test results reported in paper PMC11701428 (RSC Advances, 2025).

Experiments:
HepG2 cells [1] = test: MTT cytotoxicity assay against HepG2 cells; assay type: cell-based; conditions: read-out: IC50 ± SD HepG2, mean ± SD of three independent trials
Outline: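 HepG2 cells (NCI Cairo) grown in RPMI-1640 with L-glutamine, 10% FBS and 1% penicillin–streptomycin at 37 °C, 5% CO2. Plated in triplicate at 5 × 10^4 cells; next day treated at 0.01, 0.1, 1, 10 and 100 μM. Viability measured by MTT relative to control, IC50 computed. Mean ± SD of three independent trials.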

EGFR = EGFR (Homo sapiens, UniProt P00533); test: EGFR-TK enzyme inhibition; assay type: biochemical; conditions: for percentage of inhibition of EGFR: concentration not given
Sequence of EGFR (P00533 25-1210): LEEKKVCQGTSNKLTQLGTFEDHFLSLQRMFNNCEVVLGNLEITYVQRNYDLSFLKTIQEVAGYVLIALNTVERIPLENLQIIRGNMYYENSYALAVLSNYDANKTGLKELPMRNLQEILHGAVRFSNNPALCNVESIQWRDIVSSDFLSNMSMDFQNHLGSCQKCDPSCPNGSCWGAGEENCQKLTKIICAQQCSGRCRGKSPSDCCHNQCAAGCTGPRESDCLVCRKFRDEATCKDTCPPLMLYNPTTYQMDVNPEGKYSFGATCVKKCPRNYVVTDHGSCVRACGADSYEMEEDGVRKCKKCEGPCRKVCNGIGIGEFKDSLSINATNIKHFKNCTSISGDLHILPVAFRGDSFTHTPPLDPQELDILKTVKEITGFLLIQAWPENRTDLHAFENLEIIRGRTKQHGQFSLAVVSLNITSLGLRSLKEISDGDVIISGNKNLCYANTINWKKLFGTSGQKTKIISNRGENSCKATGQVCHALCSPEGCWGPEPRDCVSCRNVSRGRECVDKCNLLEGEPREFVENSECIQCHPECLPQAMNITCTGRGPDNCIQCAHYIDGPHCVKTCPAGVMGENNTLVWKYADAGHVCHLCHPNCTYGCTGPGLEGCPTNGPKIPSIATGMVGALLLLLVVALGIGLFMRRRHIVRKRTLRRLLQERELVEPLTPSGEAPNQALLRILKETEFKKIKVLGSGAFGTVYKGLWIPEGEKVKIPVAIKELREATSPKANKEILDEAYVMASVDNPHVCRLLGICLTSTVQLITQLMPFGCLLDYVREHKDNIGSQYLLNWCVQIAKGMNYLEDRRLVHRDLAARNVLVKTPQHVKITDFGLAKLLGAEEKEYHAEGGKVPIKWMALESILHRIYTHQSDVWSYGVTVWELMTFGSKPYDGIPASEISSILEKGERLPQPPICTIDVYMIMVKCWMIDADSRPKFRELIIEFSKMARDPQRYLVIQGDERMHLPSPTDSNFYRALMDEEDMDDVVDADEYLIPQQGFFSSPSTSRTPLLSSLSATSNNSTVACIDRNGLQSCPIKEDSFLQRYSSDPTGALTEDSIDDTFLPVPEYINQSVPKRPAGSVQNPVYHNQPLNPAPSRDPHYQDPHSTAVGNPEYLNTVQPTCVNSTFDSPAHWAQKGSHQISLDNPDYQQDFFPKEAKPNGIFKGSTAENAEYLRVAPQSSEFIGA

PARP-1 = PARP-1 (Homo sapiens, UniProt P09874); test: PARP-1 enzyme inhibition; assay type: biochemical; conditions: for percentage of inhibition of PARP-1: concentration not given
Sequence of PARP-1 (P09874 whole entry): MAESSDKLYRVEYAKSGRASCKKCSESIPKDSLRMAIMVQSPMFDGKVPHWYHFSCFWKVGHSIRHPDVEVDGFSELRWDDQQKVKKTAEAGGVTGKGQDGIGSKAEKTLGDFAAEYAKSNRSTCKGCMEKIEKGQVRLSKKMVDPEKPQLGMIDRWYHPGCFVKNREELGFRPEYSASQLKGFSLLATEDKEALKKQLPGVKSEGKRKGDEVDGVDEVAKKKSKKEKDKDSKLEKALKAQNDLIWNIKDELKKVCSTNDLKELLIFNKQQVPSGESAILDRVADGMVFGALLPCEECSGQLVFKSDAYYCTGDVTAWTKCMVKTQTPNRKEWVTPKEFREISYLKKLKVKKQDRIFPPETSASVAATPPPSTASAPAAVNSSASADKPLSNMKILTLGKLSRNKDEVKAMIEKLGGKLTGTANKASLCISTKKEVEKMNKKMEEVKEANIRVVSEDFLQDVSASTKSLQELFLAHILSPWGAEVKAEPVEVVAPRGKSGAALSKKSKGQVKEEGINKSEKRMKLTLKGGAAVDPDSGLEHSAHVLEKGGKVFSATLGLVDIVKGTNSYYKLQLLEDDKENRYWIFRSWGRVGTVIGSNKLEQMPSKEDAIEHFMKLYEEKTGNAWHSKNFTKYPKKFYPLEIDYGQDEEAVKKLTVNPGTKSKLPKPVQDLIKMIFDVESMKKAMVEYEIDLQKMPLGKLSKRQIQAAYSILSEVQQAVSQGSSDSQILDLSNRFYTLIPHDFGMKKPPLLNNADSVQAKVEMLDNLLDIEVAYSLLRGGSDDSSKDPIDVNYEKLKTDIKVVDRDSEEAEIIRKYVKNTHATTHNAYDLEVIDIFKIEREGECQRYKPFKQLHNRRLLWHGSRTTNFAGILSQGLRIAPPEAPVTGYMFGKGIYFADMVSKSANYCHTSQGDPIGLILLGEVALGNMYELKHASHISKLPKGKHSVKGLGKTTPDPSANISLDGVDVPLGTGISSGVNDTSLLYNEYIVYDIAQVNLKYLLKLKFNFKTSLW

HepG2 cells [2] = test: Annexin V/PI staining flow cytometry; assay type: cell-based; conditions: HepG2, treated at IC50 for 48 h
HepG2 cells [3] = test: Cell cycle analysis by flow cytometry in HepG2 cells; assay type: cell-based; conditions: HepG2, treated at IC50 for 48 h
Outline: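 Flow cytometric cell-phase distribution of HepG2 cells. Cells were left untreated or given test compound at its IC50 for 48 h. Data are mean ± SD of three independent runs.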

[4] = system: apoptosis-related genes (P53, Bax, caspases 3, 8, 9, BCL-2) in HepG2 cells; test: RT-PCR gene expression of apoptosis-related genes in HepG2 cells; assay type: cell-based; conditions: HepG2, IC50, 48 h, normalized to β-actin

| Structure (SMILES) | IC50 (EGFR) [nM] | percentage of inhibition of EGFR (EGFR) [%] | IC50 (PARP-1) [nM] | percentage of inhibition of PARP-1 (PARP-1) [%] | IC50 (HepG2 cells [1]) [nM] | further results |
| --- | --- | --- | --- | --- | --- | --- |
| Cc1c(C(=O)/C=C/c2cc3ccccc3s2)nnn1-c1c(Cl)cc(Cl)cc1Cl [1b, (E)-3-(Benzo[b]thiophen-2-yl)-1-(5-methyl-1-(2,4,6-trichlorophenyl)-1H-1,2,3-triazol-4-yl)prop-2-en-1-one] |  |  |  |  | 8500 ± 400 |  |
| Cc1c(C(=O)[C@H]2[C@H](c3cc4ccccc4s3)C3CCCN3[C@]23C(=O)Nc2ccc(F)cc23)nnn1-c1c(Cl)cc(Cl)cc1Cl (stereo partly drawn) [4f, (1′S,2′S,3R)-1′-(Benzo[b]thiophen-2-yl)-5-fluoro-2′-(5-methyl-1-(2,4,6-trichlorophenyl)-1H-1,2,3-triazole-4-carbonyl)-1′,2′,5′,6′,7′,7a′-hexahydrospiro[indoline-3,3′-pyrrolizin]-2-one] | 116 ± 3.1 | 84.3 | 18.4 ± 1 | 86.6 |  |  |
| Cc1c(C(=O)[C@H]2[C@H](c3cc4ccccc4o3)C3CCCN3[C@]23C(=O)Nc2ccc(F)cc23)nnn1-c1c(Cl)cc(Cl)cc1Cl (stereo partly drawn) [4g, (1′S,2′S,3R)-1′-(Benzofuran-2-yl)-5-fluoro-2′-(5-methyl-1-(2,4,6-trichlorophenyl)-1H-1,2,3-triazole-4-carbonyl)-1′,2′,5′,6′,7′,7a′-hexahydrospiro[indoline-3,3′-pyrrolizin]-2-one] |  |  |  |  | 8900 ± 300 |  |

More lines, main results first:

| IC50 (EGFR) [nM] | percentage of inhibition of EGFR (EGFR) [%] | IC50 (PARP-1) [nM] | percentage of inhibition of PARP-1 (PARP-1) [%] | Structure (SMILES) | IC50 (HepG2 cells [1]) [nM] | further results |
| --- | --- | --- | --- | --- | --- | --- |
| 74.6 ± 1.8 | 94.1 | 2.01 ± 0.1 | 95.2 | Cc1c(C(=O)[C@H]2[C@H](c3cc4ccccc4o3)C3CCCN3[C@]23C(=O)Nc2cc(Cl)ccc23)nnn1-c1c(Cl)cc(Cl)cc1Cl (stereo partly drawn) [4a, (1′S,2′S,3R)-1′-(Benzofuran-2-yl)-6-chloro-2′-(5-methyl-1-(2,4,6-trichlorophenyl)-1H-1,2,3-triazole-4-carbonyl)-1′,2′,5′,6′,7′,7a′-hexahydrospiro[indoline-3,3′-pyrrolizin]-2-one] |  | early apoptosis cell population (HepG2 cells [2]): 12.1%; induction of apoptosis versus untreated control (HepG2 cells [2]): 6.62 fold; late apoptosis cell population (HepG2 cells [2]): 0.95%; cells in necrosis (HepG2 cells [2]; untreated 0.61%): 0.58%; cell population in total apoptosis (HepG2 cells [2]; untreated 1.97%): 13.05%; cell population in S-phase (HepG2 cells [3]; control 30%): 33%; cell population in G2/M-phase (HepG2 cells [3]; control 34%): 42%; Bax gene expression fold change ([4]; 2^−ΔΔCT): 4.6 fold; P53 gene expression fold change ([4]; 2^−ΔΔCT): 9.3 fold; caspase 3 gene expression fold change ([4]; 2^−ΔΔCT): 5.6 fold; caspase 8 gene expression fold change ([4]; 2^−ΔΔCT): 3.5 fold; caspase 9 gene expression fold change ([4]; 2^−ΔΔCT): 8.6 fold; BCL-2 gene expression (fold, decrease) ([4]; anti-apoptotic gene, decreased): 0.37 fold |
| 85.3 ± 2.9 | 90.1 | 3.6 ± 0.3 | 81.2 | Cc1c(C(=O)[C@H]2[C@H](c3cc4ccccc4s3)C3CCCN3[C@]23C(=O)Nc2cc(Cl)ccc23)nnn1-c1c(Cl)cc(Cl)cc1Cl (stereo partly drawn) [4b, (1′S,2′S,3R)-1′-(Benzo[b]thiophen-2-yl)-6-chloro-2′-(5-methyl-1-(2,4,6-trichlorophenyl)-1H-1,2,3-triazole-4-carbonyl)-1′,2′,5′,6′,7′,7a′-hexahydrospiro[indoline-3,3′-pyrrolizin]-2-one] |  |  |
